{"data": "Published values gathered from unrelated publications", "target": "Serine/threonine-protein kinase MRCK beta (CDC42BPB, Homo sapiens, UniProt Q9Y5S2)", "note": "Each line is one published result; the experiments were not run side by side."}
{"SMILES": "CSc1cccnc1N1CCN(Cc2nc3ccccc3[nH]2)CC1", "effect on": "cell-free assay", "method": "competition with immobilised ligand", "concentration": "1 µM", "endpoint": "remaining binding", "result": "100%"}
{"SMILES": "COc1cc(Cl)c(C(=O)N[C@@H](CN[C@H]2CC[C@@H](N)CC2)Cc2ccc(C#N)cc2)cc1-c1ccc(CN[C@H](C)c2ccc(C)cc2)o1", "effect on": "enzyme activity", "action": "inhibitor", "concentration": "1 µM", "endpoint": "remaining activity", "result": "100%"}
{"SMILES": "COc1cccc(CNC(=O)c2nc3scc(COCc4ccc(C(=O)O)cc4)c3c(=O)[nH]2)c1", "effect on": "cell-free assay", "method": "competition with immobilised ligand", "concentration": "1 µM", "endpoint": "remaining binding", "result": "99.5%"}
{"SMILES": "CCN(CC)c1ccc(C2=NNC(=O)CC2C)cc1[N+](=O)[O-] (centres unmarked)", "effect on": "enzyme activity", "action": "inhibitor", "concentration": "10 µM", "endpoint": "remaining activity", "result": "101%"}
{"SMILES": "Cc1c(NC(=O)c2cc(C(N)=O)nc3cc(F)ccc23)c(C(F)(F)F)nn1Cc1ccc(C#N)cc1", "effect on": "cell-free assay", "method": "competition with immobilised ligand", "concentration": "1 µM", "endpoint": "remaining binding", "result": "100%"}
{"SMILES": "COc1cccc2c(NCc3ccccc3)nc(-n3c(N)nc4ccccc43)nc12", "effect on": "target engagement in cells", "action": "inhibitor", "method": "chemoproteomics", "concentration": "20 mM", "endpoint": "inhibition", "result": "-1.3%"}
{"SMILES": "CN1CCN(c2cnc3c(C4CCN(C(=O)c5ccc(OC(F)(F)F)cc5N)CC4)ncnc3c2)CC1", "effect on": "cell-free assay", "method": "competition with immobilised ligand", "concentration": "1 µM", "endpoint": "remaining binding", "result": "100%"}
{"SMILES": "CCN(CC)CCNC(=O)c1c(C)[nH]c(/C=C2\\C(=O)Nc3ccc(F)cc32)c1C", "effect on": "enzyme activity", "action": "inhibitor", "concentration": "10 µM", "endpoint": "inhibition", "result": "17%"}
{"SMILES": "CC/C(=N\\NC(=O)C(C)Nc1ccccc1)c1ccc(O)c(C)c1O (centres unmarked)", "effect on": "enzyme activity", "action": "inhibitor", "concentration": "0.1 µM", "endpoint": "inhibition", "result": "7.1%"}
{"SMILES": "COc1cc2ncnc(Nc3ccc(Oc4ccccc4)cc3C)c2cc1OC", "effect on": "enzyme activity", "action": "inhibitor", "concentration": "1 µM", "endpoint": "inhibition", "result": "-5%"}
{"SMILES": "CCN(CC)CCNC(=O)c1c(C)[nH]c(/C=C2\\C(=O)Nc3ccc(Cl)cc32)c1C", "effect on": "enzyme activity", "action": "inhibitor", "concentration": "0.5 µM", "endpoint": "remaining activity", "result": "96.1%"}
{"SMILES": "CNC(=O)c1cc(Oc2ccc(NC(=O)Nc3ccc(Cl)c(C(F)(F)F)c3)cc2)ccn1", "effect on": "enzyme activity", "action": "inhibitor", "concentration": "10 µM", "endpoint": "inhibition", "result": "0%"}
{"SMILES": "N#CCCc1ccc2c(c1)-c1[nH]c3ccc([N+](=O)[O-])cc3c1CC(=O)N2", "effect on": "cell-free assay", "concentration": "0.5 µM", "endpoint": "remaining signal", "result": "54.1%"}
{"SMILES": "CC(C)(C)c1nc(-c2cccc(NS(=O)(=O)c3c(F)cccc3F)c2F)c(-c2ccnc(N)n2)s1", "effect on": "enzyme activity", "action": "inhibitor", "method": "radiometric", "concentration": "1 µM", "endpoint": "remaining activity", "result": "98%"}
{"SMILES": "CCc1ccccc1C(=O)Nc1n[nH]c2c(C)c(F)c(C3C(C#N)=C(C)N(C)C(C)=C3C#N)cc12", "effect on": "cell-free assay", "method": "competition with immobilised ligand", "concentration": "1 µM", "endpoint": "remaining binding", "result": "100%"}
{"SMILES": "O=c1c2ccccc2[nH]c(=S)n1CCN1CCC(=C(c2ccc(F)cc2)c2ccc(F)cc2)CC1", "effect on": "enzyme activity", "action": "inhibitor", "concentration": "0.5 µM", "endpoint": "remaining activity", "result": "106%"}
{"SMILES": "CN([C@@H]1CCc2c(CC(=O)O)c3cc(S(C)(=O)=O)ccc3n2C1)S(=O)(=O)c1ccc(F)cc1", "effect on": "cell-free assay", "method": "competition with immobilised ligand", "concentration": "1 µM", "endpoint": "remaining binding", "result": "100%"}
{"SMILES": "CCCOc1ccc(OC)c(F)c1C(=O)c1ccc(C(=O)N[C@@H]2CNC[C@H]2NC(=O)c2ccc3[nH]ncc3c2)cc1", "effect on": "enzyme activity", "action": "inhibitor", "concentration": "10 µM", "endpoint": "remaining activity", "result": "0%"}
{"SMILES": "CC(C)(O)[C@H]1CC[C@H](Nc2ccc3ncc(-c4cccc(C(F)(F)F)c4)n3n2)CC1", "effect on": "enzyme activity", "action": "inhibitor", "concentration": "1 µM", "endpoint": "remaining activity", "result": "98.9%"}
{"SMILES": "O=C1Nc2ccc(Cl)cc2C1=Cc1cc(Cl)c(O)c(Cl)c1", "effect on": "cell-free assay", "concentration": "0.5 µM", "endpoint": "remaining signal", "result": "91.4%"}
{"SMILES": "O=C(Nc1cnn(-c2csc(C(=O)NC3COC3)c2)c1)Nc1c(F)cccc1Cl", "effect on": "enzyme activity", "action": "inhibitor", "concentration": "5 µM", "endpoint": "remaining activity", "result": "89%"}
{"SMILES": "Cc1cnc(NC2CCOCC2)nc1-n1cnc(C(=O)NC(CN)c2cc(F)cc(Cl)c2)c1 (centres unmarked)", "effect on": "enzyme activity", "action": "inhibitor", "method": "radiometric", "concentration": "1 µM", "endpoint": "remaining activity", "result": "59%"}
{"SMILES": "CNCc1ccccc1-c1csc([C@H](C)Nc2nc(C)nc3cc(OC)c(OC)cc23)c1", "effect on": "cell-free assay", "method": "competition with immobilised ligand", "concentration": "1 µM", "endpoint": "remaining binding", "result": "100%"}
{"SMILES": "Cc1ccc(Nc2nccc(N(C)c3ccc4c(C)n(C)nc4c3)n2)cc1S(N)(=O)=O", "effect on": "enzyme activity", "action": "inhibitor", "concentration": "10 µM", "endpoint": "inhibition", "result": "11%"}
{"SMILES": "Cc1noc([C@H]2C[C@@H](c3ccc(C(F)(F)F)cc3)CN(C(=O)N3CCS(=O)(=O)C3)C2)n1", "effect on": "cell-free assay", "method": "competition with immobilised ligand", "concentration": "1 µM", "endpoint": "remaining binding", "result": "100%"}
{"SMILES": "c1ccc(CNc2nc(N3CCOc4ccccc43)nc3c2CCCC3)cc1", "effect on": "target engagement in cells", "action": "inhibitor", "method": "chemoproteomics", "concentration": "20 mM", "endpoint": "inhibition", "result": "-0.5%"}
